These results are taken from ChEMBL document CHEMBL1240482, “Synthesis and antiproliferative evaluation of certain indeno[1,2-c]quinoline derivatives. Part 2” (J Med Chem, 2010).

In series [1] the test system is HeLa. Briefly: Cytotoxicity against human HeLa cells after 48 hrs by MTT assay. The class given is functional. A digest of the protocol:
(§1)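 Cells grown in DMEM with 10% FBS at 37 °C and 5% CO2, seeded at 5 × 10^3 per well and allowed 24 h before drug. Serial dilutions from DMSO stocks applied for 48 h. MTT (2 mg/mL in PBS) added for 2 h, formazan dissolved in DMSO, absorbance read at 570 nm. GI50 interpolated by linear regression from at least three points in the 20-80% range; three independent experiments.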

In series [2] the test system is SAS. Description: Cytotoxicity against human SAS cells after 48 hrs by MTT assay. It is filed as functional. In outline:
as §1

For a further series, the system named is A549. Description: Cytotoxicity against human A549 cells after 48 hrs by MTT assay. It is filed as functional. As to conditions: A549, 48 h. In outline:
as §1
A general note: Tetrazolium assays rely on reduction of a dye to a coloured formazan, in cell work by metabolically active cells.

For another series, the system named is PC-3. Description: Cytotoxicity against human PC3 cells after 48 hrs by MTT assay. It is filed as functional. To be noted: PC-3, 48 h. In outline:
as §1

Series [3] can be described thus: Cytotoxicity against human SKHep cells after 48 hrs by MTT assay. The class given is functional. A digest of the protocol:
as §1

Series [4] can be described thus: Cytotoxicity against human BT-483 cells after 48 hrs by MTT assay. The class given is functional. To be noted: BT-483, 48 h. In outline: as §1
Series [5] can be described thus: Cytotoxicity against human Detroit 551 cells after 48 hrs by MTT assay. The class given is cell-based. In outline:
as §1

For series [6], the system named is HeLa. Description: Selectivity index, ratio of IC50 for human Detroit 551 cells to IC50 for human HeLa cells. It is filed as functional.
For series [7], the system named is SAS. Briefly: Selectivity index, ratio of IC50 for human Detroit 551 cells to IC50 for human SAS cells. It is filed as functional.
Series [8] relates to Detroit 551. Briefly: Selectivity index, ratio of IC50 for human Detroit 551 cells to IC50 for human A549 cells. It is filed as functional.
Series [9] deals with Detroit 551. Description: Selectivity index, ratio of IC50 for human Detroit 551 cells to IC50 for human PC3 cells. The class given is functional.
Series [10] concerns Detroit 551. Briefly: Selectivity index, ratio of IC50 for human Detroit 551 cells to IC50 for human SKHep cells. It is filed as functional.
For series [11], the system named is Detroit 551. Briefly: Selectivity index, ratio of IC50 for human Detroit 551 cells to IC50 for human BT-483 cells. The class given is functional.
The next series has as its system Nucleic Acid. Description: Binding affinity to pBR322. To be noted: Escherichia coli. It is filed as nucleic-acid assay.
The target in series [12] is T1, DNA topoisomerase 1 (Homo sapiens) (UniProt P11387).
T1 sequence (whole entry): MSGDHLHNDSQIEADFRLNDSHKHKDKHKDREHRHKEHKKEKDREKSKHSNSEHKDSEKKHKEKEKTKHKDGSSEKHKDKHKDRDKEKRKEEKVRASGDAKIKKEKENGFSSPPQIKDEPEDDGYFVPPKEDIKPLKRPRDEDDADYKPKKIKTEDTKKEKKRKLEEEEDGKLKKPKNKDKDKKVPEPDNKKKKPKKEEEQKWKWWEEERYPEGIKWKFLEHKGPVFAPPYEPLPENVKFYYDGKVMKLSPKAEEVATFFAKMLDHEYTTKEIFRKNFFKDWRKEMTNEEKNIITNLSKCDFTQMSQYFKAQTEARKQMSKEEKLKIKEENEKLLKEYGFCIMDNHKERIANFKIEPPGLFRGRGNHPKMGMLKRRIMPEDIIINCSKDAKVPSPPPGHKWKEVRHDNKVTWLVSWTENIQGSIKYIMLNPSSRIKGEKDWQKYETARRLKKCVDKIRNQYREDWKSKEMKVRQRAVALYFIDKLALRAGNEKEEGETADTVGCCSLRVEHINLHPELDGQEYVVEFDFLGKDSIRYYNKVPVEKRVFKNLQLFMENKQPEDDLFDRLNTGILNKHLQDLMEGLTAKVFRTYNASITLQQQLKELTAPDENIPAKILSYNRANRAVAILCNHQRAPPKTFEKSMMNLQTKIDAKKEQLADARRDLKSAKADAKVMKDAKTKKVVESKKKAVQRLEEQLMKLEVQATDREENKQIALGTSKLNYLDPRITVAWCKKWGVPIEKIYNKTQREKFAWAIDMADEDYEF
Description: Inhibition of human topoisomerase 1 assessed as decrease in pBR322 mobility on agarose gel at 10 uM by electrophoresis. A digest of the protocol: (§2)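 Enzyme preincubated with compound before DNA addition; reaction run 30 min at 37 °C and stopped with SDS. Products resolved on 1% agarose, stained with ethidium bromide, quantified by densitometry.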

The target in a further series is T2, DNA topoisomerase 1 (Homo sapiens, UniProt P11387).
T2 sequence (P11387 whole entry): T1 sequence (whole entry)
Briefly: Inhibition of human topoisomerase 1 assessed as decrease in pBR322 mobility on agarose gel by electrophoresis. A digest of the protocol:
as §2

The species entered for a further series is Homo sapiens. Description: Inhibition of human topoisomerase 2 assessed as decrease in pBR322 mobility on agarose gel at 10 uM by electrophoresis. In outline: as §2
Series [13] can be described thus: Inhibition of human topoisomerase 2 assessed as decrease in pBR322 mobility on agarose gel by electrophoresis. A digest of the protocol: as §2

The source made the active and inactive calls. No cut-off for these calls is given here.

For orientation: inhibition means the change of the read-out against control, counted positive when it falls. By IC50 is commonly meant the midpoint of a concentration-inhibition curve. As for `COc1ccc2c(c1)/C(=N\OCCN(C)C)c1c-2cnc2ccccc12`, the GI50 in the series on HeLa [1] (read-out: GI50) is 420 nM; in the series with HeLa [1] (read-out: pGI50 (converted)), 417 nM; in the series with SAS [2] it was 1140 nM; in the series on A549, 1300 nM; in the series with PC-3, 1890 nM; in [3], 1200 nM. In addition, the GI50 in series [4] came to 3610 nM. For the same compound, in series [5], the GI50 at 48 h came out at 6850 nM. The RatioGI50 in the series on HeLa [6] is reported as 16.31; in the series with SAS [7], 6.01; with Detroit 551 [8], 5.27; with Detroit 551 [9], 3.62; with Detroit 551 [10], 5.71; in the series on Detroit 551 [11], 1.9. The result with Nucleic Acid was Active. Besides, the inhibition in series [12] is 82%; in the series filed under Homo sapiens it was 75%. Further, the IC50 was found to be 7200 nM at DNA topoisomerase 1 and 6700 nM in series [13].
As to `COc1ccc2c(c1)/C(=N\OCCN1CCCC1)c1c-2c(N2CCNCC2)nc2ccccc12`, the GI50 is 570 nM with HeLa [1] (read-out: GI50); 575 nM in the series on HeLa [1] (read-out: pGI50 (converted)); 2430 nM in the series on SAS [2]; 500 nM with A549; 3370 nM in the series with PC-3; 680 nM in [3]. In series [4], the GI50 came to 1430 nM. In [5], this compound yielded a GI50 at 48 h of 1470 nM. The RatioGI50 with HeLa [6] turned out to be 2.58; in the series on SAS [7], 0.6; in the series on Detroit 551 [8], 4.63; with Detroit 551 [9], 0.44; with Detroit 551 [10], 2.16; in the series on Detroit 551 [11], 1.03. Moreover, the result in the series with Nucleic Acid was Active. Moreover, the figures for the inhibition (in series [12]; in the series listed under Homo sapiens) were 48% and 74%, respectively. For the same compound, the IC50 on DNA topoisomerase 1 amounted to 12800 nM; in [13], 6440 nM.
In the case of `COc1ccc2c(c1)/C(=N\OCCN(C)C)c1c-2c(O)nc2ccccc12`, the GI50 was 230 nM with HeLa [1] (read-out: GI50); 229 nM in the series with HeLa [1] (read-out: pGI50 (converted)); 1100 nM with SAS [2]; 1000 nM in the series with A549; 5340 nM in the series on PC-3; 2560 nM in series [3]. Besides, the GI50 in series [4] was 4040 nM. The compound further gave a GI50 at 48 h in series [5] of 9600 nM. In addition, the RatioGI50 is 41.74 with HeLa [6]; 8.73 in the series on SAS [7]; 9.6 with Detroit 551 [8]; 1.8 in the series with Detroit 551 [9]; 3.75 in the series on Detroit 551 [10]; 2.38 in the series with Detroit 551 [11]. In the series with Nucleic Acid, the result was Active. For the same compound, the inhibition in series [12] came to 73%; in the series listed under Homo sapiens, 46%. Also, the results for the IC50 (on DNA topoisomerase 1; in series [13]) were 7400 nM and 10200 nM, respectively.
As for `COc1ccc2c(c1)/C(=N\OCCN1CCCC1)c1c-2cnc2ccccc12`, the GI50 in the series with HeLa [1] (read-out: GI50) is 450 nM; in the series with HeLa [1] (read-out: pGI50 (converted)), 447 nM; in the series on SAS [2], 1190 nM; in the series on A549 it was 1540 nM; in the series on PC-3 it was 2320 nM; in series [3] it was 1510 nM. Also, in series [4], the GI50 amounted to 3110 nM. This compound showed a GI50 at 48 h in [5] of 6290 nM. The RatioGI50 with HeLa [6] is 13.98; in the series with SAS [7] it was 5.29; with Detroit 551 [8] it was 4.08; in the series on Detroit 551 [9], 2.71; in the series on Detroit 551 [10] it was 4.17; in the series on Detroit 551 [11], 2.02. For the same compound, the result in the series with Nucleic Acid was Active. The inhibition in series [12] amounted to 67%; in the series filed under Homo sapiens it was 80%. The results for the IC50 (on DNA topoisomerase 1; in series [13]) were 8200 nM and 6500 nM, respectively.
As for `COc1ccc2c(c1)/C(=N\OCCN1CCCCC1)c1c-2cnc2ccccc12`, the GI50 is 2670 nM in the series with HeLa [1] (read-out: GI50); 2690 nM with HeLa [1] (read-out: pGI50 (converted)); 7180 nM in the series on SAS [2]; 8480 nM in the series on A549; 6380 nM in the series with PC-3; 5260 nM in [3]. The GI50 in series [4] came to 5170 nM. Also, in series [5], the GI50 at 48 h came out at 6300 nM. In addition, the RatioGI50 is given as 2.36 in the series on HeLa [6]; 0.88 with SAS [7]; 0.74 in the series with Detroit 551 [8]; 0.99 in the series on Detroit 551 [9]; 1.2 with Detroit 551 [10]; 1.22 with Detroit 551 [11]. Moreover, the result in the series on Nucleic Acid was Active. The figures for the inhibition (in series [12]; in the series filed under Homo sapiens) were 28% and 50%, respectively. For the same compound, the IC50 at DNA topoisomerase 1 is 16500 nM; in [13], 10000 nM.
For the compound `COc1ccc2c(c1)/C(=N\OCCN(C)C)c1c-2c(N2CCNCC2)nc2ccccc12`, the GI50 in the series with HeLa [1] (read-out: pGI50 (converted)) was 912 nM; in [4] it was 1100 nM. Besides, in series [5], the GI50 at 48 h was 2720 nM. Moreover, the RatioGI50 in the series on HeLa [6] amounted to 2.96; with SAS [7], 0.43; in the series with Detroit 551 [8], 3.83; in the series with Detroit 551 [9] it was 0.59; in the series on Detroit 551 [10], 0.9; with Detroit 551 [11], 2.47. Also, the result in the series on Nucleic Acid was Active. For the same compound, the inhibition in [12] was 56%; in the series filed under Homo sapiens it was 75%. The IC50 at DNA topoisomerase 1 stood at 8500 nM; in [13], 4870 nM.
